Key:
Format in all cases: functional, cell-based
Settings in all cases: dog, mdck-ii
[1] = molecular target: T1, Multidrug resistance-associated protein 1 (Homo sapiens, UniProt P33527); assay: TP_TRANSPORTER: uptake in MRP1-expressing MDCKII cells
Summary of the method: (§1)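 MDCKII cells stably expressing human MRP1 or MRP2, grown to confluence, were preincubated for 2 h in serum-free HBSS. They were then exposed to [3H]EGCG (10 µM, 0.25 µCi/ml) in HBSS with 100 µM ascorbic acid, plus an efflux inhibitor or DMSO vehicle, for 1 h at 37 °C. Inhibitors were 10 µM indomethacin, 1 mM probenecid or 50 µM MK-571. Cells were washed in ice-cold PBS and lysed in 0.2 N NaOH. Cell-associated radioactivity was counted by scintillation and expressed as a ratio to the no-inhibitor control (mean ± SD, n = 4).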

[2] = molecular target: T2, ATP-binding cassette sub-family C member 2 (Homo sapiens, UniProt Q92887); assay: TP_TRANSPORTER: uptake in MRP2-expressing MDCKII cells; summary of the method: as §1
[3] = molecular target: T1, Multidrug resistance-associated protein 1; assay: TP_TRANSPORTER: inhibition of EGCG in MRP1-expressing MDCKII cells; summary of the method: as §1
[4] = molecular target: T2, ATP-binding cassette sub-family C member 2; assay: TP_TRANSPORTER: inhibition of EGCG in MRP2-expressing MDCKII cells; summary of the method: as §1

T1 sequence (P33527 whole entry): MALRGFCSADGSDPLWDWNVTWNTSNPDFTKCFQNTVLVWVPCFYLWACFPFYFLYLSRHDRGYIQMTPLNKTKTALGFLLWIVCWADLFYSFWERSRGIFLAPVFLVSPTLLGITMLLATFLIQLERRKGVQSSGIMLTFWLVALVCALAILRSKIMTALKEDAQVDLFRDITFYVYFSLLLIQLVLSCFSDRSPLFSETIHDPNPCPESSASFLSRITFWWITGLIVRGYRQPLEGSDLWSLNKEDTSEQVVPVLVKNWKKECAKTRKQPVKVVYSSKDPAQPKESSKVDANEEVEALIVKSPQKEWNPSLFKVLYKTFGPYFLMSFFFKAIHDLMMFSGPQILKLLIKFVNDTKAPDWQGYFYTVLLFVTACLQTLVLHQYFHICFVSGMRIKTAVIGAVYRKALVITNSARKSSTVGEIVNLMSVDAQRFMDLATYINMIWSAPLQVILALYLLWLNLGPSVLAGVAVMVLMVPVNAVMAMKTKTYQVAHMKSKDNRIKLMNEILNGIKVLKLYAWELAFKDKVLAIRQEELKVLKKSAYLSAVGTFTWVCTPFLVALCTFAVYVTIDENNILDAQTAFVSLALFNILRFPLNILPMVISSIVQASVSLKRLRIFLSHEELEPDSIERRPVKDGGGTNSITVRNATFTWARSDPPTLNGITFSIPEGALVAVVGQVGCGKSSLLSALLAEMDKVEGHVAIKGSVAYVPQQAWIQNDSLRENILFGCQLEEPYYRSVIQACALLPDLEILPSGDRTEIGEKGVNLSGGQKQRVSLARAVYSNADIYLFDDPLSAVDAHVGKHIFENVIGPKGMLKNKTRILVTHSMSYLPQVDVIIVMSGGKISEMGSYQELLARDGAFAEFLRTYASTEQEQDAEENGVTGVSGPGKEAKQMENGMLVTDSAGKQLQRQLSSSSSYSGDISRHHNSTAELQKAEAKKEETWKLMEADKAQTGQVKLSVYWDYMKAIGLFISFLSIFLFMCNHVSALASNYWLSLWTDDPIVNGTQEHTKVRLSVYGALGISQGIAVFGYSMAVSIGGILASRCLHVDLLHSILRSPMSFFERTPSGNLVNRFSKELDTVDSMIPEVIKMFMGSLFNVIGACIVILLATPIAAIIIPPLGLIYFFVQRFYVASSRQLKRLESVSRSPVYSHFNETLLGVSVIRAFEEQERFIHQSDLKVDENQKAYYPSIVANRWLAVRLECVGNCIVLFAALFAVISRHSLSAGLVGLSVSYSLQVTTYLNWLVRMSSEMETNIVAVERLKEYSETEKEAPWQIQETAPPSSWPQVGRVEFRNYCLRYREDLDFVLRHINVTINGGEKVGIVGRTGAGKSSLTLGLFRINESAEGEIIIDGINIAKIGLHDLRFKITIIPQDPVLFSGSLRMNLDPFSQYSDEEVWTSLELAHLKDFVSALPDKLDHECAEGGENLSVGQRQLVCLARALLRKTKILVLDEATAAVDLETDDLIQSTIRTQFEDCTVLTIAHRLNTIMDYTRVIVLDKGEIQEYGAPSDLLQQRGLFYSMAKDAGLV
T2 sequence (Q92887 whole entry): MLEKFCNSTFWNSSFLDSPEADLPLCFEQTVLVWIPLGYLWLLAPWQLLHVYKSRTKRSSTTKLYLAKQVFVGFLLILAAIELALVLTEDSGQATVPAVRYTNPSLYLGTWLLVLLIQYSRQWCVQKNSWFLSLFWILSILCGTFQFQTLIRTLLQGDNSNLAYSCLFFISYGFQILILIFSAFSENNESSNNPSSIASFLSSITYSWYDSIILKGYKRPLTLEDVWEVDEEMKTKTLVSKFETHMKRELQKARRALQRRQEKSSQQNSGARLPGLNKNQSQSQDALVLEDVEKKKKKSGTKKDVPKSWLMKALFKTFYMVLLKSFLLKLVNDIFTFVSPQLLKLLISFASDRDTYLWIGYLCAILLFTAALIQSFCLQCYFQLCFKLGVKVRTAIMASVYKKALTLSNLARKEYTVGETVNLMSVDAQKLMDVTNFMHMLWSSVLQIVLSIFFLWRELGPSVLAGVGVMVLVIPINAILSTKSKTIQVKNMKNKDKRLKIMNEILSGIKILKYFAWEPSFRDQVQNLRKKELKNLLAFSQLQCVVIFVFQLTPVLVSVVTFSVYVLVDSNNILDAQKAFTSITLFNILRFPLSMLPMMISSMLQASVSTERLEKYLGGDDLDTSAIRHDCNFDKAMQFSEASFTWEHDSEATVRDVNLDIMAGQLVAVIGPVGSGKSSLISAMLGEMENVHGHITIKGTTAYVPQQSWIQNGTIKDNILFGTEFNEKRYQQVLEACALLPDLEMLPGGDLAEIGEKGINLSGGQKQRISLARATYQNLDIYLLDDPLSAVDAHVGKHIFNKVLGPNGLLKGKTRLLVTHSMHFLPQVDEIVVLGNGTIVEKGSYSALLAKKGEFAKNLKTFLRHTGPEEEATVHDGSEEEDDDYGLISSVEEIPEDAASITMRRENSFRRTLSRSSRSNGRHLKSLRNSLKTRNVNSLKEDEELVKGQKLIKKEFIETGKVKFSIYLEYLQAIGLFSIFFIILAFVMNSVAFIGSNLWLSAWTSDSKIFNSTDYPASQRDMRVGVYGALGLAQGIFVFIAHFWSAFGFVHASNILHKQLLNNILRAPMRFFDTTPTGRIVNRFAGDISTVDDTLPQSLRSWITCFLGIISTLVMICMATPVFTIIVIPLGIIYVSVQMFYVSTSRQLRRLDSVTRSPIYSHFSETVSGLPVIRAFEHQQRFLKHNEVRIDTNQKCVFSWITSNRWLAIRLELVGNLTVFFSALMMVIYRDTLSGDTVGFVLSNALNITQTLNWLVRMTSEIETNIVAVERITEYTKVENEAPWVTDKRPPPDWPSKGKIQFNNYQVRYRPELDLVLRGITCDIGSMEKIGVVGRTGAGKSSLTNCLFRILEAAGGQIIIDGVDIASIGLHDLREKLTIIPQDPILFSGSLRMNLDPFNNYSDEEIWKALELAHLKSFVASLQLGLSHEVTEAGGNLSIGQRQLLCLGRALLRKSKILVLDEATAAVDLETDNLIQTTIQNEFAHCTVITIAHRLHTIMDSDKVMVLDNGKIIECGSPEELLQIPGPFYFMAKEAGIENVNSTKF

Row | SMILES | Activity [3] | other results
1 | COc1c(O)cc(C(=O)O[C@@H]2Cc3c(O)cc(O)cc3O[C@@H]2c2cc(O)c(OC)c(O)c2)cc1O | – | Activity [1]: substrate []; Activity [2]: substrate []
2 | COc1c(O)cc(C(=O)O[C@@H]2Cc3c(O)cc(O)cc3O[C@@H]2c2cc(O)c(O)c(O)c2)cc1O | – | Activity [1]: substrate []; Activity [2]: substrate []
3 | COc1ccc(-c2coc3cc(O)cc(O)c3c2=O)cc1 [BIOCHANIN] | inhibitor [] | –
4 | COc1cc(/C=C/C(=O)CC(=O)/C=C/c2ccc(O)c(OC)c2)ccc1O [CURCUMIN] | inhibitor [] | –
5 | O=c1c(-c2ccc(O)cc2)coc2cc(O)ccc12 [DAIDZEIN] | inhibitor [] | –
6 | COc1ccc(-c2coc3cc(O)ccc3c2=O)cc1 [FORMONONETIN] | inhibitor [] | –
7 | O=c1c(-c2ccc(O)cc2)coc2cc(O)cc(O)c12 [GENISTEIN] | inhibitor [] | –
8 | COc1ccc2c(c1)c(CC(=O)O)c(C)n2C(=O)c1ccc(Cl)cc1 [INDOMETHACIN] | inhibitor [] | –
9 | CN(C)C(=O)CCSC(SCCC(=O)O)c1cccc(/C=C/c2ccc3ccc(Cl)cc3n2)c1 (stereo not given) [MK-571] | – | Activity [4]: inhibitor []
10 | CCCN(CCC)S(=O)(=O)c1ccc(C(=O)O)cc1 [PROBENECID] | inhibitor [] | Activity [4]: inhibitor []
11 | COc1cc(CCC(=O)CC(=O)CCc2ccc(O)c(OC)c2)ccc1O [TETRAHYDROCURCUMIN] | inhibitor [] | –
12 | CC[C@]1(O)C[C@H]2CN(CCc3c([nH]c4ccccc34)[C@@](C(=O)OC)(c3cc4c(cc3OC)N(C=O)[C@H]3[C@@](O)(C(=O)OC)[C@H](OC(C)=O)[C@]5(CC)C=CCN6CC[C@]43[C@@H]65)C2)C1 [VINCRISTINE] | – | Activity [4]: inhibitor []

From ChEMBL document CHEMBL2074563, “Involvement of multidrug resistance-associated proteins in regulating cellular levels of (-)-epigallocatechin-3-gallate and its methyl metabolites” (Biochem Biophys Res Commun, 2003)
